In assay [1] the test system is Raji. In words: Cell viability of Raji cells. The class given is functional, Homo sapiens. In outline: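 Raji cells were exposed to test compound at 32 nmol, a 1000:1 mol ratio to TPA, and cell viability (%) was scored in the EBV-EA activation system.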
Assay [2] concerns Human gammaherpesvirus 4. Description: Effect on TPA-induced Epstein-Barr virus early antigen activation in Raji cells at 500 mol ratio/32 pmol TPA relative to control.
For assay [3], the system named is Human gammaherpesvirus 4. In words: Effect on TPA-induced Epstein-Barr virus early antigen activation in Raji cells at 1000 mol ratio/32 pmol TPA relative to control.
Assay [4] relates to Human gammaherpesvirus 4. In words: Inhibition of TPA-induced Epstein-Barr virus early antigen activation in Raji cells at 10 mol ratio/32 pmol TPA relative to control; values are per cent of control.
The subject of assay [5] is Human gammaherpesvirus 4. In words: Inhibition of TPA-induced Epstein-Barr virus early antigen activation in Raji cells at 100 mol ratio/32 pmol TPA relative to control; values are per cent of control.
In assay [6] the test system is Mus musculus. Description: Inhibition of DMBA initiated TPA-induced skin tumor promotion in mouse at 85 nmol after 20 weeks by in vivo two-stage carcinogenesis test. The format is functional, organism-based.

Calls of active or inactive are those of the source. The rule behind the calls is not given here.

Consider `C=C(C)[C@@H]1CCC2=C(CC[C@]3(C)[C@@H](C(CCC(=C)C(C)(C)O)C(=O)O)[C@H](O)C[C@@]23C)[C@@]1(C)CCC(=O)O` (some centres not stated) [25-HYDROXYPORICOIC ACID H], for which the Activity in assay [1] came to 70%; in assay [2], 16.7%; in assay [3], 0%. Further, the “EBV-EA activation (% of control)” value was found to be 82.8% in assay [4] and 57.5% in assay [5].

Turning to `C=C(CC[C@@H](C(=O)O)[C@H]1CC[C@@]2(C)C3=C(CC[C@]12C)[C@@]1(C)CC[C@H](O)C(C)(C)[C@@H]1CC3)C(C)C` [EBURICOIC ACID], the Activity in assay [1] amounted to 70%; in assay [2], 45.8%; in assay [3], 9.1%. The entries for the “EBV-EA activation (% of control)” value in assay [4] and in assay [5] were 100% and 75.3%, respectively.

With `C=C(CCC(C(=O)O)[C@H]1CC[C@@]2(C)C3=CC[C@@H](C(=C)C)[C@](C)(CCC(=O)OC)C3=CC[C@]12C)C(C)C` (some centres not stated) [PORICOIC ACID CM], the Activity in assay [1] stood at 70%; in assay [2], 37.2%; in assay [3] it was 0%. Further, the results for the “EBV-EA activation (% of control)” value in assay [4] and in assay [5] were 87.6% and 63.4%, respectively.

Take `CC1=C(/C=C/C(C)=C/C=C/C(C)=C/C=C/C=C(C)/C=C/C=C(C)/C=C/C2=C(C)CCCC2(C)C)C(C)(C)CCC1` [BETA CAROTENE]: the Activity in assay [1] is 70%; in assay [2] it was 34.2%; in assay [3], 8.6%. In addition, the “EBV-EA activation (% of control)” value was found to be 100% in assay [4] and 82.1% in assay [5].

For the compound `CC(C)=CCCC(C(=O)O)[C@H]1CC[C@@]2(C)C3=CC[C@H]4C(C)(C)C(=O)CC[C@]4(C)C3=CC[C@]12C` (some centres not stated) [DEHYDROTRAMETENONIC ACID], the Activity in assay [1] came to 70%; in assay [2] it was 30.1%; in assay [3] it was 0%. In addition, the “EBV-EA activation (% of control)” value stood at 94.2% in assay [4] and 71% in assay [5].

Turning to `C=C(CCC(C(=O)O)[C@H]1CC[C@@]2(C)C3=CC[C@H]4C(C)(C)C(=O)CC[C@]4(C)C3=CC[C@]12C)C(C)C` (some centres not stated) [DEHYDROEBURICONIC ACID], the Activity in assay [1] was found to be 70%; in assay [2] it was 43.9%; in assay [3], 9.5%. The “EBV-EA activation (% of control)” value in assay [4] was 100%; in assay [5] it was 79.5%.

For `CC(C)=CCCC(C(=O)O)[C@H]1CC[C@@]2(C)C3=CC[C@H]4C(C)(C)[C@@H](O)CC[C@]4(C)C3=CC[C@]12C` (some centres not stated), the Activity came to 70% in assay [1], 45.3% in assay [2] and 9.2% in assay [3]. Further, the “EBV-EA activation (% of control)” value is 100% in assay [4] and 79.1% in assay [5].

For `C=C(CCC(C(=O)O)[C@H]1[C@H](O)C[C@@]2(C)[C@]34C=C[C@@]5(OO3)C(C)(C)[C@@H](O)CC[C@]5(C)C4=CC[C@]12C)C(C)C` (some centres not stated), the Activity in assay [1] came to 60%; in assay [2] it was 17.4%; in assay [3], 0%. The “EBV-EA activation (% of control)” value in assay [4] worked out at 83.6%; in assay [5] it was 57.8%.

Turning to `C=C(CC[C@@H](C(=O)O)[C@H]1CC[C@@]2(C)C3=CC[C@@H](C(=C)C)[C@](C)(CCC(=O)O)C3=CC[C@]12C)C(C)C` [PORICOIC ACID C], the Activity in assay [1] came to 70%; in assay [2], 21.1%; in assay [3], 0%. In addition, in assay [6], the result was Active. The “EBV-EA activation (% of control)” value in assay [4] turned out to be 91.7%; in assay [5], 67.2%.

`C=C(C)[C@@H]1CC=C2C(=CC[C@]3(C)[C@@H]([C@@H](CCC(=C)C(C)(C)O)C(=O)O)[C@H](O)C[C@@]23C)[C@@]1(C)CCC(=O)OC` [PORICOIC ACID DM]: the Activity in assay [1] worked out at 70%; in assay [2], 18.1%; in assay [3] it was 0%. Further, the “EBV-EA activation (% of control)” value in assay [4] was found to be 86.3%; in assay [5] it was 59%.

With `C=C(CCC(C(=O)O)[C@H]1[C@H](O)C[C@@]2(C)C3=CC[C@H]4C(C)(C)C(=O)CC[C@]4(C)C3=CC[C@]12C)C(C)(C)O` (some centres not stated), the Activity in assay [1] came to 70%; in assay [2], 39.5%; in assay [3], 0%. In addition, the entries for the “EBV-EA activation (% of control)” value in assay [4] and in assay [5] were 91.7% and 65.3%, respectively.

As for `C=C(C)[C@@H]1CC=C2C(=CC[C@]3(C)[C@@H](C(CCC(=C)C(C)(C)O)C(=O)O)[C@H](O)C[C@@]23C)[C@@]1(C)CCC(=O)O` (some centres not stated) [PORICOIC ACID D], the Activity in assay [1] was 70%; in assay [2], 15.3%; in assay [3] it was 0%. The “EBV-EA activation (% of control)” value stood at 81.5% in assay [4] and 56.1% in assay [5].

On to `C=C(CCC(C(=O)O)[C@H]1[C@H](O)[C@H](O)[C@@]2(C)C3=CC[C@H]4C(C)(C)[C@@H](O)CC[C@]4(C)C3=CC[C@]12C)C(C)C` (some centres not stated), for which the figures for the Activity in assay [1], in assay [2] and in assay [3] were 70%, 22.5% and 0%, respectively. Further, the “EBV-EA activation (% of control)” value in assay [4] came out at 91%; in assay [5] it was 70%.

On to `C=C(CC[C@@H](C(=O)O)[C@H]1CC[C@@]2(C)C3=CC[C@H]4C(C)(C)[C@@H](O)CC[C@]4(C)C3=CC[C@]12C)C(C)C` [DEHYDROEBURICOIC ACID], for which the values for the Activity in assay [1], in assay [2] and in assay [3] were 70%, 45.1% and 8.7%, respectively. In addition, the figures for the “EBV-EA activation (% of control)” value in assay [4] and in assay [5] were 100% and 74.9%, respectively.

On to `C=C(CC[C@@H](C(=O)O)[C@H]1[C@H](O)C[C@@]2(C)C3=C(CC[C@]12C)[C@@]1(C)CC[C@H](OC(C)=O)C(C)(C)[C@@H]1CC3)C(C)C` [PACHYMIC ACID], for which the Activity is 70% in assay [1], 24.7% in assay [2] and 0% in assay [3]. Also, the “EBV-EA activation (% of control)” value in assay [4] is listed as 96.5%; in assay [5], 71.6%.

As for `C=C(CCC(C(=O)O)[C@H]1[C@H](O)C[C@@]2(C)C3=CC[C@H]4C(C)(C)[C@@H](OC(C)=O)CC[C@]4(C)C3=CC[C@]12C)C(C)C` (some centres not stated) [DEHYDROPACHYMIC ACID], the values for the Activity in assay [1], in assay [2] and in assay [3] were 70%, 28.1% and 0%, respectively. Besides, the “EBV-EA activation (% of control)” value in assay [4] is listed as 95.1%; in assay [5], 72.4%.

As for `C=C(C)[C@@H]1CC=C2C(=CC[C@]3(C)[C@@H](C(CCC=C(C)C)C(=O)O)CC[C@@]23C)[C@@]1(C)CCC(=O)O` (some centres not stated) [16-DEOXYPORICOIC ACID B], the results for the Activity in assay [1], in assay [2] and in assay [3] were 70%, 19.3% and 0%, respectively. The result in assay [6] was Active. Moreover, the “EBV-EA activation (% of control)” value in assay [4] was determined as 90%; in assay [5], 65%.

Turning to `C=C(CC[C@@H](C(=O)O)[C@H]1[C@H](O)C[C@@]2(C)C3=CC[C@@H](C(=C)C)[C@](C)(CCC(=O)OC)C3=CC[C@]12C)C(C)C` [PORICOIC ACID AM], the Activity in assay [1] was found to be 70%; in assay [2], 9.6%; in assay [3] it was 0%. Also, the “EBV-EA activation (% of control)” value in assay [4] turned out to be 81.8%; in assay [5] it was 57.8%.

For the origin of these results see ChEMBL document CHEMBL1143669, “Triterpene acids from Poria cocos and their anti-tumor-promoting effects” (2007).
